Tests used:
[1] = system: mouse brain serine hydrolases; assay type: biochemical; conditions: gel-based ABPP 0.1 or 2 μM; MS-based ABPP 1 μM
[2] = system: serine hydrolases; assay: ABPP of brain serine hydrolase activities from treated mice; assay type: in vivo, mouse; conditions: gel- and MS-based ABPP, more than 65 other serine hydrolases quantified
Outline: (§1)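 Mice dosed i.p. with test compound (30 mg/kg) or vehicle and killed after 4 h (isoflurane, then cervical dislocation). Brain membrane serine hydrolase activities quantified by MS-based ABPP. Each protein's value is the mean of median peptide ratios (treated vs vehicle) ± SEM, from n = 4 or 3 independent samples per compound.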

[3] = target: T1, ABHD12 (Homo sapiens, UniProt Q8N2K0); assay: In situ treatment of THP-1 cells, competitive gel-based ABPP with JJH350 probe; assay type: cell-based; conditions: 1 μM, 4 h in situ
T1 sequence (Q8N2K0 1-398): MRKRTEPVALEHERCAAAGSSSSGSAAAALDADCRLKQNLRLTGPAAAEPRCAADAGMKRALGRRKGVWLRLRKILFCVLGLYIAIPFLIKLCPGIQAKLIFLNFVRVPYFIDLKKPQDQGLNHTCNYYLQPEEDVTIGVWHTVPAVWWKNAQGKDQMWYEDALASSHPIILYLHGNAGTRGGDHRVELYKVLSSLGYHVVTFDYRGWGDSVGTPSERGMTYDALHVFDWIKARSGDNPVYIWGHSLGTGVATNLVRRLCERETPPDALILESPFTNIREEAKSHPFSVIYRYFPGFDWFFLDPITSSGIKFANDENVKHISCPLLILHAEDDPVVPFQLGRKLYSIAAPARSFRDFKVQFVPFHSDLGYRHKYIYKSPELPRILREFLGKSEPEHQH
Outline: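 Whole THP-1 cells exposed to test compound or DMSO for 4 h at 37 °C, 5% CO₂, then washed twice with ice-cold DPBS. Proteome (1 mg/mL) labelled with JJH350 (2 μM final, 45 min, 37 °C), clicked by CuAAC and resolved on gel. ABHD12 band intensity is expressed relative to the control-treated sample, set to 100%.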

[4] = target: T2, ABHD12 (Mus musculus, UniProt Q99LR1); assay: ABHD12-dependent lyso-PS lipase activity of mouse brain membrane proteome; assay type: biochemical
T2 sequence (Q99LR1 1-398): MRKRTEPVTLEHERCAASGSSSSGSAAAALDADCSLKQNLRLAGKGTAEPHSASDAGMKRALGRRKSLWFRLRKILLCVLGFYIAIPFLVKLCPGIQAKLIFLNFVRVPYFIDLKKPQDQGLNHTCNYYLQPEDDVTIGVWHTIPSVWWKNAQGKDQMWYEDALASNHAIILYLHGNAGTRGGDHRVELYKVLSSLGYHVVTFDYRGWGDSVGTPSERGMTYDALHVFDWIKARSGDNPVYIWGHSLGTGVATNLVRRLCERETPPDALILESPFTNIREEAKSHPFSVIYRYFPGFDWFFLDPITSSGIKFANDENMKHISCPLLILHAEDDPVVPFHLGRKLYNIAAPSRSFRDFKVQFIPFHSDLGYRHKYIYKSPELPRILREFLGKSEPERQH

[5] = target: T3, PLA2G6 (Mus musculus, UniProt P97819); assay: Quantitative MS-ABPP of brain membrane proteome from treated mice: PLA2G6; assay type: in vivo; conditions: 30 mg/kg, i.p., 4 h
T3 sequence (P97819 1-807): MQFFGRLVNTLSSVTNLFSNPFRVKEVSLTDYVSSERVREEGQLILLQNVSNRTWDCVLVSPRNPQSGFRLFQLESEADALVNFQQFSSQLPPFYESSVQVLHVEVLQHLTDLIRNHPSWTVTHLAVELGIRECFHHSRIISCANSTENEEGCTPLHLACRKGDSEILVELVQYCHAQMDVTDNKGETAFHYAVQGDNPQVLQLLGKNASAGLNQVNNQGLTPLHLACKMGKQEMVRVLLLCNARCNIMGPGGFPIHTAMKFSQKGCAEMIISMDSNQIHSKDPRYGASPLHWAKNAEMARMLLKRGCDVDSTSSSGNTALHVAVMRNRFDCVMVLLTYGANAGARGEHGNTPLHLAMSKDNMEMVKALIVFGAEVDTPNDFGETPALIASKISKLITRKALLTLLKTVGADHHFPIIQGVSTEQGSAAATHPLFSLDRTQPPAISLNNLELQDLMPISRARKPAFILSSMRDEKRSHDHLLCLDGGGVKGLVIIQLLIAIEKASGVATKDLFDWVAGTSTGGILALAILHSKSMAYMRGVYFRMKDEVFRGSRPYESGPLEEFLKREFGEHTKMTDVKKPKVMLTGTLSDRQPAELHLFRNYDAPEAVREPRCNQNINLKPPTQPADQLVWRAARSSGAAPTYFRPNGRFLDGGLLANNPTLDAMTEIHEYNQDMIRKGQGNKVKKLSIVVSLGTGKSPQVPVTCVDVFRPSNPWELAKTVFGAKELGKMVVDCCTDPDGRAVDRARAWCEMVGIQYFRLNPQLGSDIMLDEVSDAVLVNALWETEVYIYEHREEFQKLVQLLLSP
Outline: as §1

[6] = system: THP-1 cells; assay: Targeted LC-MS of; assay type: cell-based, human; conditions: 4 h
Outline: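 THP-1 cells (6 million in 10 mL) incubated with test compound or DMSO for 4 h at 37 °C, 5% CO₂. Cells washed twice with ice-cold DPBS and stored at −80 °C, then analysed by targeted LC-MS metabolomics for lyso-PS and PS species.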

[7] = system: C57BL/6 mice; assay: Targeted LC-MS of brain lipid content of treated mice; assay type: in vivo, mouse
Outline: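 Mice received test compound or vehicle i.p. (single doses, 24 h; or 30 mg/kg time course), orally (24 h), or 30 mg/kg daily p.o. for four weeks (8-month-old mice). Brains harvested after isoflurane and cervical dislocation; lipids measured by targeted LC-MS. ABHD12(+/+) and (−/−) brains serve as reference; chronic data given as mean ± SEM.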

[8] = system: LCMV clone 13; conditions: mouse, in vivo

FC(F)(F)Oc1ccc(Oc2ccnc(N3CCC(NC(=S)Nc4cccnc4)CC3)c2Cl)c(Cl)c1 [DO264, N-3-pyridyl-N’-(1-[3-chloro-4-{2-chloro-4-(trifluoromethoxy)phenoxy}pyridine-2-yl]piperidin-4-yl)thiourea]
selectivity for ABHD12 over other mouse brain serine hydrolases [1]: excellent selectivity
selectivity for ABHD12 in vivo [2]: excellent selectivity
ABHD12 activity in THP-1 cells by competitive gel-based ABPP (in words) [3]: complete blockade
IC50 [4]: 2.8 nM
reduction in PLA2G6 activity in treated mice [5]: 40-50%
20:4 PS lipids of THP-1 cells ([6]; 0.001-1 μM): concentration-dependent increase
lyso-PS content of THP-1 cells ([6]; DO264 0.001-1 μM, (S)-DO271 1 μM): substantial elevations
time post-dosing at which brain lyso-PS changes were maximal ([7]; 30 mg/kg, i.p., detectable by 4 h): 24 h
brain 20:4 lyso-PI ([7]; 30 mg/kg, p.o., 24 h): increase
brain lyso-PS and 20:4 PS after chronic treatment ([7]; 8-month-old mice, 30 mg/kg daily, p.o., four weeks): Substantial elevations
brain lyso-PS species and select 20:4 PS species ([7]; DO264 1-60 mg/kg, (S)-DO271 60 mg/kg, i.p., 24 h): dose-dependently increased
brain 2-AG ([7]; brain tissue of treated mice): did not show changes
dose at which maximal lyso-PS and 20:4 PS elevations were observed ([7]; i.p., 24 h): 30 mg/kg
pathological response to Cl13 infection, in comparison to (S)-DO271 [8]: heightened pathology
pro-inflammatory chemokines in BALF compared to control group [8]: increases
total protein in bronchoalveolar lavage fluid (BALF) compared to control group [8]: increases
fraction of treated ABHD12(−/−) mice that died prior to sacrifice at day 10 ([8]; ip, 30 mg/kg): 30-40%

— article PMC6263940 (Nature chemical biology, 2018)
